# Data from paper PMC4732916 (Journal of medicinal chemistry, 2016).
# Like-named read-outs stand apart in the source and are kept apart here.
# Experiments:
# [1] = system: WM115 melanoma cells; assay: Cellular assays, EC50 quoted in text without S100B level; format: cell-based, human; details: for S100B-dependent killing (high vs low S100B cells): S100B-knockdown cell lines, result in words; for EC50: Homo sapiens
# [2] = target: T1, Ca^2+-S100B (Rattus norvegicus, UniProt P04631); assay: HSQC NMR of Ca2+-loaded S100B with SBiX compounds; format: binding; details: result in words; for effect on NMR spectra of Ca^2+-S100B (chemical shift perturbations / broadening): compared with pentamidine and heptamidine
# T1 sequence (P04631 1-92): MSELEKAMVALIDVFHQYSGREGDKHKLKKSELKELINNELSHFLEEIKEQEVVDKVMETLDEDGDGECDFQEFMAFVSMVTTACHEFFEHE
# Summary of the method: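 Samples: 15N-labelled rat S100B (purified >99%) at 0.1 mM subunit with 0.125 mM test compound, 10 mM CaCl2, 15 mM NaCl, 0.34 mM NaN3, 0.2% TPEN, 5% DMSO-d6, 10% D2O, 10 mM HEPES pH 7.2. 1H-15N HSQC spectra; 15N shifts indirectly referenced (ratio 0.10132905). Spectra were inspected visually for combined 1H+15N chemical shift perturbations to map the binding site.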
# [3] = target: T2, Ca^2+-loaded S100B (Rattus norvegicus, UniProt P04631); assay: Fluorescence polarization competition assay; format: binding; details: Site 1 probe; result in words
# T2 sequence (P04631 1-92): T1 sequence (P04631 1-92)
# Summary of the method: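 Competition of test compound with 10 nM TAMRA-labelled TRTK12 peptide (CapZ residues 265-276), bound to Site 1 of 1 μM rat S100B, all final concentrations. Compound titrated from the highest attainable concentration. Fluorescence polarization read at room temperature, ex 544 nm/em 590 nm.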
# [4] = system: WM115 melanoma cells transfected with shRNA^S100B (low S100B); assay: SYBR Green cell proliferation; format: cell-based, human; details: read-out: Low S100B EC50 Mean ± S.D.
# [5] = WM-115, read-out: EC50 in cellular assays
Compound,"EC50 [1, 5]",binding to Ca^2+-S100B as measured using NMR [2],ability to compete with TAMRA-TRTK probe in FPCA [3],other results
"N=C(N)c1ccc(OCCCCCCCOc2ccc(C(=N)N)cc2)cc1 [4a, Heptamidine]",,,,S100B-dependent killing (high vs low S100B cells) [1]: selectivity in killing melanoma cells with high S100B over those with low S100B was clearly observed
"N=C(N)c1ccc(OCCCCCOc2ccc(C(=N)N)cc2)cc1 [4b, pentamidine, reference compound]",,,,"EC50 ([1]; WM-115, read-out: ^CellsEC50): 26 µM"
"c1cc(C2=NCCN2)ccc1OCCCCCOc1ccc(C2=NCCN2)cc1 [5b, 1,5-bis(4-(4,5-dihydro-1H-imidazol-2-yl)phenoxy)pentane]",,,,effect on NMR spectra of Ca^2+-S100B (chemical shift perturbations / broadening) [2]: significant broadening
"c1cc(C2=NCCN2)ccc1OCCCCCCOc1ccc(C2=NCCN2)cc1 [5c, 1,6-bis(4-(4,5-dihydro-1H-imidazol-2-yl)phenoxy)hexane]",,,,effect on NMR spectra of Ca^2+-S100B (chemical shift perturbations / broadening) [2]: significant broadening
"c1cc(C2=NCCN2)ccc1OCCCCCCCCOc1ccc(C2=NCCN2)cc1 [5d, 1,8-bis (4-(4,5-dihydro-1H-imidazol-2-yl)phenoxy) octane]",,,,effect on NMR spectra of Ca^2+-S100B (chemical shift perturbations / broadening) [2]: significant broadening
"c1cc(C2=NCCCN2)ccc1OCCCCCCCOc1ccc(C2=NCCCN2)cc1 [6a, 1,7-bis (4-(1,4,5,6-tetrahydropyrimidin-2-yl)phenoxy)heptane]",200 to 600 µM,,,
"c1cc(C2=NCCCN2)ccc1OCCCCCOc1ccc(C2=NCCCN2)cc1 [6b, 1,5-bis(4-(1,4,5,6-tetrahydropyrimidin-2-yl)phenoxy)pentane]",200 to 600 µM,,,effect on NMR spectra of Ca^2+-S100B (chemical shift perturbations / broadening) [2]: significant broadening
"c1cc(C2=NCCCN2)ccc1OCCCCCCOc1ccc(C2=NCCCN2)cc1 [6c, 1,6-bis(4-(1,4,5,6-tetrahydropyrimidin-2-yl)phenoxy)hexane]",25 to 45 µM,,,
"c1cc(C2=NCCCN2)ccc1OCCCCCCCCOc1ccc(C2=NCCCN2)cc1 [6d, 1,8-bis(4-(1,4,5,6-tetrahydropyrimidin-2-yl)phenoxy)octane]",25 to 45 µM,,,
"c1cc(C2=NCCCCN2)ccc1OCCCCCCCOc1ccc(C2=NCCCCN2)cc1 [7a, 1,7-bis(4-(4,5,6,7-tetrahydro-1H-1,3-diazepin-2-yl)phenoxy)heptane]",5 to 20 µM,,,
"c1cc(C2=NCCCCN2)ccc1OCCCCCOc1ccc(C2=NCCCCN2)cc1 [7b, 1,5-bis (4-(4,5,6,7-tetrahydro-1H-1,3-diazepin-2-yl)phenoxy)pentane]",5 to 20 µM,,,
"c1cc(C2=NCCCCN2)ccc1OCCCCCCOc1ccc(C2=NCCCCN2)cc1 [7c, 1,6-bis(4-(4,5,6,7-tetrahydro-1H-1,3-diazepin-2-yl)phenoxy)hexane]",250 to 300 µM,,,
"c1cc(C2=NCCCCN2)ccc1OCCCCCCCCOc1ccc(C2=NCCCCN2)cc1 [7d, 1,8-bis (4-(4,5,6,7-tetrahydro-1H-1,3-diazepin-2-yl)phenoxy)octane]",5 to 20 µM,,,
"N=C(NCCCCCCCN)c1ccc(OCCCCCCCOc2ccc(C(=N)NCCCCCCCN)cc2)cc1 [9a, 4,4′-(heptane-1,7-diylbis(oxy))bis(N-(7-aminoheptyl)benzimidamide)]",,interacted,found to compete,effect on NMR spectra of Ca^2+-S100B (chemical shift perturbations / broadening) [2]: significant broadening
"N=C(NCCCCCCCN)c1ccc(OCCCCCCCCOc2ccc(C(=N)NCCCCCCCN)cc2)cc1 [9b, 4,4′-(octane-1,8-diylbis (oxy))bis(N-(7-aminoheptyl)benzimidamide)]",,interacted,found to compete,effect on NMR spectra of Ca^2+-S100B (chemical shift perturbations / broadening) [2]: significant broadening
"N=C(N)c1ccc(OCCCN(CCCOc2ccc(C(=N)N)cc2)Cc2ccccc2)cc1 [16a, 4,4′-(((benzylazanediyl)bis(propane-3,1-diyl))bis(oxy))dibenzimidamide]",40 to 50 µM,bound weakly,neither was able to compete,
"CCCN(CCCOc1ccc(C(=N)N)cc1)CCCOc1ccc(C(=N)N)cc1 [16b, 4,4′-(((propylazanediyl)bis(propane-3,1-diyl))bis(oxy))dibenzimidamide]",> 500 µM,bound weakly,neither was able to compete,
"N=C(NCCCCCN)c1ccc(OCCCCCOc2ccc(C(=N)NCCCCCN)cc2)cc1 [compound 8, 4,4′-(pentane-1,5-diylbis(oxy))bis(N-(5-aminopentyl)benzimidamide)]",35 to 40 µM,interacted,found to compete,
"N=C(NC(=O)Nc1ccccc1)c1ccc(OCCCCCCCOc2ccc(C(=N)NC(=O)Nc3ccccc3)cc2)cc1 [compound 10, 4,4′-(heptane-1,7-diylbis(oxy))bis(N-(phenylcarbamoyl)benzimidamide)]",< 1 µM,ability to bind,neither was able to compete,
"CNC(=O)NC(=N)c1ccc(OCCCCCCCOc2ccc(C(=N)NC(=O)NC)cc2)cc1 [compound 11, 4,4′-(heptane-1,7-diylbis (oxy))bis(N-(methylcarbamoyl)benzimidamide)]",130 to 150 µM,ability to bind,neither was able to compete,
"N=C(N)c1ccc(Oc2ccc(-c3cc4ccc(C(=N)N)cc4[nH]3)cc2)cc1 [compound 17, 2-(4-(4-carbamimidoylphenoxy)phenyl)-1H-indole-6-carboximidamide]",,found to bind,found to inhibit TAMRA-TRTK binding,S100B-dependent killing (high vs low S100B cells) [1]: no S100B-dependent killing
hexamidine [4c],,,,EC50 [4]: 234 ± 7.9 µM
